In ChEMBL document CHEMBL1148625, “3-(1,1-dioxo-2H-(1,2,4)-benzothiadiazin-3-yl)-4-hydroxy-2(1H)-quinolinones, potent inhibitors of hepatitis C virus RNA-dependent RNA polymerase” (J Med Chem, 2006):
Values belong to the compound of their own block, whether it stands above or below them.

Key:
[1] = Half life in Sprague-Dawley rat at 1.2 mg/kg, iv or 3.7 mg/kg, po; type: ADME, organism-based; conditions: in vivo
Procedure, shortened: (§1)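 Single-dose administration, given both intravenously and orally, to Sprague-Dawley rats, beagle dogs or cynomolgus monkeys. Plasma pharmacokinetic parameters are reported as means: Cmax in ng/mL, terminal half-life in min, clearance in mL/min/kg, steady-state volume of distribution in L/kg, and oral bioavailability F in %.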

[2] = Cmax in cynomolgus monkey at 1.0 mg/kg, iv or 3.6 mg/kg, po; type: ADME, organism-based, Macaca fascicularis; conditions: in vivo
Procedure, shortened: (§2)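 Single-dose pharmacokinetics in the named species, given iv and orally at the stated doses. Plasma Cmax, half-life, clearance, steady-state volume of distribution and oral bioavailability were reported as mean values.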

[3] = Volume of distribution in Beagle dog at 0.9 mg/kg, iv or 3.6 mg/kg, po; type: ADME, organism-based, Canis lupus familiaris; conditions: in vivo, read-out: Vdss; procedure, shortened: as §2
[4] = Oral bioavailability in cynomolgus monkey at 1.0 mg/kg, iv or 3.6 mg/kg, po; type: ADME, organism-based, Macaca fascicularis; conditions: in vivo; procedure, shortened: as §2
[5] = biological target: RNA-directed RNA polymerase (Hepacivirus hominis) (UniProt O39930); test: Inhibition of HCV RNA replication in Huh7 cells; type: functional, cell-based; conditions: Huh-7
Procedure, shortened: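 Huh-7 subgenomic replicon cells were seeded at 3 × 10³/well in DMEM with 10% FCS, 1% NEAA and 1 mg/mL G418, and allowed 4 h to attach. Eleven 2.5-fold DMSO dilutions were added (final 10,000 to 1.0 nM) and cells incubated 40 h. Neo RNA was measured by TaqMan RT-PCR, normalised to cyclophilin against DMSO controls; n = 8 wells per dilution.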

[6] = biological target: RNA-directed RNA polymerase (Hepacivirus hominis, UniProt O39930); test: Inhibitory activity against HCV delta 21 NS5B RNA polymerase by SPA assay; set-up: species or system Hepatitis C virus subtype 1b
[7] = Oral bioavailability in Sprague-Dawley rat at 1.2 mg/kg, iv or 3.7 mg/kg, po; type: ADME, organism-based; conditions: in vivo; procedure, shortened: as §1
[8] = Oral bioavailability in Beagle dog at 0.9 mg/kg, iv or 3.6 mg/kg, po; type: ADME, organism-based, Canis lupus familiaris; conditions: in vivo; procedure, shortened: as §2
[9] = Cmax in Sprague-Dawley rat at 1.2 mg/kg, iv or 3.7 mg/kg, po; type: ADME, organism-based; conditions: in vivo; procedure, shortened: as §1
[10] = Half life in Beagle dog at 0.9 mg/kg, iv or 3.6 mg/kg, po; type: ADME, organism-based, Canis lupus familiaris; conditions: in vivo; procedure, shortened: as §2
[11] = Half life in cynomolgus monkey at 1.0 mg/kg, iv or 3.6 mg/kg, po; type: ADME, organism-based, Macaca fascicularis; conditions: in vivo; procedure, shortened: as §2
[12] = Clearance in Sprague-Dawley rat at 1.2 mg/kg, iv or 3.7 mg/kg, po; type: ADME, organism-based; conditions: in vivo; procedure, shortened: as §1
[13] = Clearance in cynomolgus monkey at 1.0 mg/kg, iv or 3.6 mg/kg, po; type: ADME, organism-based, Macaca fascicularis; conditions: in vivo; procedure, shortened: as §2
[14] = Cmax in Beagle dog at 0.9 mg/kg, iv or 3.6 mg/kg, po; type: ADME, organism-based, Canis lupus familiaris; conditions: in vivo; procedure, shortened: as §2
[15] = Volume of distribution in cynomolgus monkey at 1.0 mg/kg, iv or 3.6 mg/kg, po; type: ADME, organism-based, Macaca fascicularis; conditions: in vivo, read-out: Vdss; procedure, shortened: as §2
[16] = Volume of distribution in Sprague-Dawley rat at 1.2 mg/kg, iv or 3.7 mg/kg, po; type: ADME, organism-based; conditions: in vivo, read-out: Vdss; procedure, shortened: as §1
[17] = Clearance in Beagle dog at 0.9 mg/kg, iv or 3.6 mg/kg, po; type: ADME, organism-based, Canis lupus familiaris; conditions: in vivo; procedure, shortened: as §2
[18] = Half life in cynomolgus monkey at 1.8 mg/kg, iv or 1.6 mg/kg, po; type: ADME, organism-based, Macaca fascicularis; conditions: in vivo; procedure, shortened: as §1
[19] = Cmax in Sprague-Dawley rat at 1.3 mg/kg, iv or 7.7 mg/kg, po; type: ADME, organism-based; conditions: in vivo
Procedure, shortened: (§3)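 Single intravenous or oral doses given to Sprague-Dawley rats. Values are reported as means: Cmax (ng/mL), half-life (min), plasma clearance (mL/min/kg), steady-state volume of distribution (L/kg) and oral bioavailability F (%).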

[20] = Half life in Beagle dog at 0.9 mg/kg, iv or 1.1 mg/kg, po; type: ADME, organism-based, Canis lupus familiaris; conditions: in vivo
Procedure, shortened: (§4)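 Single-dose study, with separate intravenous and oral administrations at the listed mg/kg. Plasma concentrations were followed over time, and mean values were derived for Cmax, T1/2, clearance (mL/min/kg), Vdss (L/kg) and oral bioavailability (%).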

[21] = Oral bioavailability in cynomolgus monkey at 1.8 mg/kg, iv or 1.6 mg/kg, po; type: ADME, organism-based, Macaca fascicularis; conditions: in vivo; procedure, shortened: as §1
[22] = Clearance in Beagle dog at 0.9 mg/kg, iv or 1.1 mg/kg, po; conditions: in vivo
[23] = Cmax in cynomolgus monkey at 1.8 mg/kg, iv or 1.6 mg/kg, po; type: ADME, organism-based, Macaca fascicularis; conditions: in vivo; procedure, shortened: as §1
[24] = Half life in Sprague-Dawley rat at 1.3 mg/kg, iv or 7.7 mg/kg, po; type: ADME, organism-based; conditions: in vivo; procedure, shortened: as §3
[25] = Volume of distribution in Sprague-Dawley rat at 1.3 mg/kg, iv or 7.7 mg/kg, po; type: ADME, organism-based; conditions: in vivo, read-out: Vdss; procedure, shortened: as §3
[26] = Clearance in cynomolgus monkey at 1.8 mg/kg, iv or 1.6 mg/kg, po; type: ADME, organism-based, Macaca fascicularis; conditions: in vivo; procedure, shortened: as §1
[27] = Oral bioavailability in Beagle dog at 0.9 mg/kg, iv or 1.1 mg/kg, po; type: ADME, organism-based, Canis lupus familiaris; conditions: in vivo; procedure, shortened: as §4
[28] = Volume of distribution in Beagle dog at 0.9 mg/kg, iv or 1.1 mg/kg, po; type: ADME, organism-based, Canis lupus familiaris; conditions: in vivo, read-out: Vdss; procedure, shortened: as §4
[29] = Oral bioavailability in Sprague-Dawley rat at 1.3 mg/kg, iv or 7.7 mg/kg, po; type: ADME, organism-based; conditions: in vivo; procedure, shortened: as §3
[30] = Clearance in Sprague-Dawley rat at 1.3 mg/kg, iv or 7.7 mg/kg, po; type: ADME, organism-based; conditions: in vivo; procedure, shortened: as §3
[31] = Cmax in Beagle dog at 0.9 mg/kg, iv or 1.1 mg/kg, po; type: ADME, organism-based, Canis lupus familiaris; conditions: in vivo; procedure, shortened: as §4
[32] = Volume of distribution in cynomolgus monkey at 1.8 mg/kg, iv or 1.6 mg/kg, po; type: ADME, organism-based, Macaca fascicularis; conditions: in vivo, read-out: Vdss; procedure, shortened: as §1
[33] = Oral bioavailability in Sprague-Dawley rat at 0.8 mg/kg, iv or 5.8 mg/kg, po; type: ADME, organism-based; conditions: in vivo; procedure, shortened: as §2
[34] = Volume of distribution in Sprague-Dawley rat at 0.8 mg/kg, iv or 5.8 mg/kg, po; type: ADME, organism-based; conditions: in vivo, read-out: Vdss; procedure, shortened: as §2
[35] = Oral bioavailability in Beagle dog at 0.8 mg/kg, iv or 1.8 mg/kg, po; type: ADME, organism-based, Canis lupus familiaris; conditions: in vivo; procedure, shortened: as §1
[36] = Half life in Beagle dog at 0.8 mg/kg, iv or 1.8 mg/kg, po; type: ADME, organism-based, Canis lupus familiaris; conditions: in vivo; procedure, shortened: as §1
[37] = Volume of distribution in Beagle dog at 0.8 mg/kg, iv or 1.8 mg/kg, po; type: ADME, organism-based, Canis lupus familiaris; conditions: in vivo, read-out: Vdss; procedure, shortened: as §1
[38] = Cmax in Beagle dog at 0.8 mg/kg, iv or 1.8 mg/kg, po; type: ADME, organism-based, Canis lupus familiaris; conditions: in vivo; procedure, shortened: as §1
[39] = Clearance in Sprague-Dawley rat at 0.8 mg/kg, iv or 5.8 mg/kg, po; type: ADME, organism-based; conditions: in vivo; procedure, shortened: as §2
[40] = Half life in Sprague-Dawley rat at 0.8 mg/kg, iv or 5.8 mg/kg, po; type: ADME, organism-based; conditions: in vivo; procedure, shortened: as §2
[41] = Clearance in Beagle dog at 0.8 mg/kg, iv or 1.8 mg/kg, po; type: ADME, organism-based, Canis lupus familiaris; conditions: in vivo; procedure, shortened: as §1

RNA-directed RNA polymerase (Hepacivirus hominis), sequence (O39930 1-591): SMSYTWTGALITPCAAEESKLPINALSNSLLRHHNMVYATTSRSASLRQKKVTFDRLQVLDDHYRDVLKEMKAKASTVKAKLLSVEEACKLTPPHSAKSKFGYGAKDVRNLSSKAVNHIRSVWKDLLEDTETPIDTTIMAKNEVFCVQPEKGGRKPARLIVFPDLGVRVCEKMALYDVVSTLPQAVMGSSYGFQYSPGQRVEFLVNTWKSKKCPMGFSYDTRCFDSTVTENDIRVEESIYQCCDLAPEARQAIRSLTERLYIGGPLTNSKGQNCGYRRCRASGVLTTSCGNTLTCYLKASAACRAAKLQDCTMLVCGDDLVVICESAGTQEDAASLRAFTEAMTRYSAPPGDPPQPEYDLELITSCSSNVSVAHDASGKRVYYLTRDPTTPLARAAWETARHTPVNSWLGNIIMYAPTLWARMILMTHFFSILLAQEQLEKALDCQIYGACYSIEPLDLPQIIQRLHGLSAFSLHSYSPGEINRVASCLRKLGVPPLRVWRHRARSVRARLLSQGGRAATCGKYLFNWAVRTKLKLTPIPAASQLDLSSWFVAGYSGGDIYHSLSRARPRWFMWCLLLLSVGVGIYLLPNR
RNA-directed RNA polymerase, sequence (O39930 whole entry): as the sequence (O39930 1-591) above

half-life [1]: 5.29 h | Cmax [2]: 2140 ng/mL | Vd [3]: 0.72 L/kg | bioavailability [4]: > 53% | EC90 [5]: 831 nM | IC50 [6]: 47 nM | bioavailability [7]: 100% | bioavailability [8]: > 50% | Cmax [9]: 1220 ng/mL | half-life [10]: 9.06 h | half-life [11]: 0.828 h | clearance [12]: 1.65 mL/min/kg | clearance [13]: 5.32 mL/min/kg | Cmax [14]: 1960 ng/mL | Vd [15]: 0.34 L/kg | Vd [16]: 0.81 L/kg | clearance [17]: 1.09 mL/min/kg
Compound: Cc1ccc2c(c1)c(O)c(C1=NS(=O)(=O)c3ccccc3N1)c(=O)n2CCC(C)C

half-life [18]: 1.35 h | Cmax [19]: 6460 ng/mL | half-life [20]: 4.82 h | bioavailability [21]: > 40% | clearance [22]: 0.47 mL/min/kg | EC90 [5]: 808 nM | Cmax [23]: 7920 ng/mL | IC50 [6]: 13 nM | half-life [24]: 1.87 h | Vd [25]: 0.25 L/kg | clearance [26]: 1.73 mL/min/kg | bioavailability [27]: 100% | Vd [28]: 0.15 L/kg | bioavailability [29]: 78% | clearance [30]: 1.7 mL/min/kg | Cmax [31]: 5400 ng/mL | Vd [32]: 0.19 L/kg
Compound: O=c1c(C2=NS(=O)(=O)c3ccccc3N2)c(O)c2ccccc2n1CCC1CC1

bioavailability [33]: 70% | Vd [34]: 0.44 L/kg | bioavailability [35]: 89% | half-life [36]: 14.3 h | Vd [37]: 0.53 L/kg | EC90 [5]: 1420 nM | Cmax [38]: 2230 ng/mL | clearance [39]: 10.1 mL/min/kg | half-life [40]: 0.607 h | clearance [41]: 0.5 mL/min/kg
Compound: CC(C)CCn1c(=O)c(C2=NS(=O)(=O)c3ccccc3N2)c(O)c2ccccc21
